Experiment [1] relates to HCT-116. Description: Inhibitory activity against HCT116 human colon cell growth. It is filed as functional, cell-based.
The test system of experiment [2] is NCI-H1299. Description: Inhibitory activity against H1299 human lung carcinoma cell growth. The format is functional, cell-based.
For experiment [3], the target named is Histone deacetylase. Description: Inhibitory activity against histone deacetylase (HDAC) enzyme obtained from H1299 human lung carcinoma cell lysates.
Experiment [4] deals with Mus musculus. Description: Ratio of number of deaths of mice to the number of mice tested was determined at a dose of 10 mg/kg; dead/total = 0 / 8. The format is functional. Put shortly:
(§1)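 Female outbred athymic nu/nu mice, eight per group, carrying subcutaneous right-axillary HCT116 (≈10⁶ cells) or A549 (≈10⁷ cells) xenografts, started treatment at ≈100 mm³ tumour volume. Drug given as lactate salt in 10% DMSO/D5W, iv qd 5×/week for 15 doses. Body weights and tumours recorded weekly; deaths counted per group as dead/total.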

Experiment [5] deals with Mus musculus. Description: Ratio of the change in tumor volume of treated animals to the change in tumor volume of control animals at a dose of 25 mg/kg. It is filed as functional. Put shortly: (§2)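 HCT116 sc xenografts (≈10⁶ cells) in female athymic nude mice, eight per group, treated from ≈100 mm³ tumors with iv lactate salt in 10% DMSO/D5W qd 5×/week for 10 or 15 doses. Tumors measured weekly; % T/C = change in treated tumor volume over change in vehicle-control tumor volume; one-tailed Student's t-test.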

Experiment [6] deals with Mus musculus. Briefly: Compound was tested in vivo for maximum tolerated dose (MTD) that resulted in no deaths when administered intravenously for five days. The format is functional. Put shortly:
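Athymic mice, four per group, dosed iv once daily for five consecutive days, up to a maximum of 200 mg/kg/day. Compound given as the lactate salt in 10% DMSO in 5% dextrose/water (final DMSO 10%). MTD taken as the highest dose that caused no deaths.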

Experiment [7] concerns Mus musculus. Briefly: Ratio of the change in tumor volume of treated animals to the change in tumor volume of control animals at a dose of 10 mg/kg. The format is functional. Put shortly: as §2
The subject of experiment [8] is Mus musculus. Description: Ratio of the change in tumor volume of treated animals to the change in tumor volume of control animals at a dose of 100 mg/kg. The format is functional. Put shortly: as §2
For experiment [9], the system named is Mus musculus. Briefly: Compound was tested in vivo for efficacy in athymic mice bearing HCT116 subcutaneous tumor xenografts at a dose of 10 mg/kg and change in the body weight of the mouse was evaluated. It is filed as functional. Conditions: route intravenous. Put shortly: (§3)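 Female outbred athymic nu/nu mice, ≈10⁶ HCT116 cells injected sc in right axillary region under anesthesia; treatment began when tumors ≈100 mm³ (day 13 post-implant), groups of eight balanced on tumor volume. Compound given iv as lactate salt in 10% DMSO/D5W, qd 5×/week for 15 doses. Individual body weights recorded once weekly; % change from start reported.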

In experiment [10] the test system is Mus musculus. Briefly: Ratio of number of deaths of mice to the number of mice tested was determined at a dose of 50 mg/kg; dead/total = 0 / 8. It is filed as functional. An outline of the steps:
as §1

For experiment [11], the system named is Mus musculus. Briefly: Compound was tested in vivo for efficacy in athymic mice bearing HCT116 subcutaneous tumor xenografts at a dose of 50 mg/kg and change in the body weight of the mouse was evaluated. It is filed as functional. Conditions: route intravenous. An outline of the steps:
as §3

The test system of experiment [12] is Mus musculus. Description: Compound was tested in vivo for efficacy in athymic mice bearing HCT116 subcutaneous tumor xenografts at a dose of 100 mg/kg and change in the body weight of the mouse was evaluated. Conditions: route intravenous. It is filed as functional. Put shortly: as §3
In experiment [13] the test system is Mus musculus. Description: Compound was tested in vivo for efficacy in athymic mice bearing HCT116 subcutaneous tumor xenografts at a dose of 25 mg/kg and change in the body weight of the mouse was evaluated. It is filed as functional.
Experiment [14] relates to Mus musculus. Description: Ratio of number of deaths of mice to the number of mice tested was determined at a dose of 100 mg/kg; dead/total = 0 / 8. It is filed as functional. An outline of the steps:
as §1

In experiment [15] the test system is Mus musculus. Briefly: Ratio of the change in tumor volume of treated animals to the change in tumor volume of control animals at a dose of 50 mg/kg. The format is functional. An outline of the steps:
as §2

Where “and” joins values, the source holds several entries; their conditions need not be identical. Equal entries are not always repeated.

For `O=C(/C=C/c1ccc(CNCCCc2c[nH]c3ccccc23)cc1)NO`, the figures for the IC50 in experiment [1], in [2] and in [3] were 100 nM, 1000 nM and 53 nM, respectively.

Turning to `O=C(/C=C/c1ccc(CNCCc2c[nH]c3ccc(F)cc23)cc1)NO`, the IC50 was found to be 30 nM in [1], 310 nM in experiment [2] and 14 nM in experiment [3]. The Ratio in experiment [4], in [10] and in experiment [14] was 0 throughout. Moreover, the T/C in experiment [5] was 19%; in experiment [7], 40%; in [8] (100 mg/kg), 16% and 8%; in experiment [15], 13%. Further, in [6], the MTD came to 100 mg/kg. Besides, the Body weight change in experiment [9] is -6.4%; in [11] it was -1.7%; in [12] (100 mg/kg), 6.7% and 7.5%; in experiment [13] it was -6.6%.

Consider `O=C(/C=C/c1ccc(CNCCc2coc3ccccc23)cc1)NO`, for which the IC50 in [1] amounted to 30 nM; in [2], 180 nM; in experiment [3] it was 16 nM. In experiment [6], the MTD was determined as 50 mg/kg. Also, in experiment [11], the Body weight change was 0.5%. Further, in experiment [15], the T/C turned out to be 49%.

Consider `CC(Cc1c[nH]c2ccccc12)NCc1ccc(/C=C/C(=O)NO)cc1` (stereo not drawn), for which the IC50 is 20 nM in [1], 410 nM in [2] and 24 nM in experiment [3].

On to `COc1ccccc1NCCNCc1ccc(/C=C/C(=O)NO)cc1`, for which the IC50 turned out to be 170 nM in experiment [1], 2160 nM in [2] and 111 nM in experiment [3].

As to `O=C(/C=C/c1ccc(CNCc2c[nH]c3ccccc23)cc1)NO`, the values for the IC50 in experiment [1], in [2] and in experiment [3] were 160 nM, 2200 nM and 59 nM, respectively.

For the compound `CC(NCCc1c[nH]c2ccccc12)c1ccc(/C=C/C(=O)NO)cc1` (stereo not drawn), the IC50 in [1] was found to be 15 nM; in [2] it was 480 nM; in experiment [3], 23 nM.

Turning to `O=C(/C=C/c1ccc(CN2CCC(c3c[nH]c4ccccc34)CC2)cc1)NO`, the IC50 in [1] is 110 nM; in [2] it was 900 nM; in [3], 53 nM.

Regarding `O=C(/C=C/c1ccc(CNCCOc2ccccc2)cc1)NO`, the results for the IC50 in experiment [1], in [2] and in [3] were 160 nM, 1530 nM and 69 nM, respectively.

As to `O=C(/C=C/c1ccc(CNCCCn2c3ccccc3c3ccccc32)cc1)NO`, the IC50 in experiment [1] turned out to be 160 nM; in experiment [2], 1100 nM; in [3] it was 79 nM.

For `COc1ccc2[nH]cc(CCNCc3ccc(/C=C/C(=O)NO)cc3)c2c1`, the IC50 in experiment [1] came out at 30 nM; in [2], 580 nM; in [3], 14 nM. Besides, the Ratio in experiment [4], in [10] and in experiment [14] was 0 throughout. Further, the T/C is 38% in [5]; 64% in experiment [7]; 9% and 22% in experiment [8] (100 mg/kg); 24% in experiment [15]. The compound further had an MTD in experiment [6] of 100 mg/kg. The Body weight change is -4.6% in experiment [9]; -8.1% in experiment [11]; 7.4% and 12% in experiment [12] (100 mg/kg); -5.5% in experiment [13].

Regarding `O=C(/C=C/c1ccc(CNCCc2cc3ccccc3[nH]2)cc1)NO`, the IC50 in [1] was found to be 40 nM; in experiment [2], 540 nM; in [3], 46 nM.

For `Cc1nc2ccccc2n1CCNCc1ccc(/C=C/C(=O)NO)cc1`, the IC50 in experiment [1] turned out to be 200 nM; in experiment [2], 2750 nM; in [3], 38 nM.

`CC(C)N(CCc1c[nH]c2ccccc12)Cc1ccc(/C=C/C(=O)NO)cc1`: the T/C in experiment [5] was 29%. Also, the MTD in [6] worked out at 25 mg/kg. Also, in experiment [2], it took 30 nM to reach half-maximal inhibition (IC50). Further, the Body weight change in [13] is -4.1%.

For the compound `O=C(/C=C/c1ccc(NCCCc2c[nH]c3ccccc23)cc1)NO`, the IC50 in [1] stood at 480 nM; in experiment [2] it was 820 nM; in experiment [3] it was 262 nM.

On to `O=C(/C=C/c1ccc(CN(CCc2c[nH]c3ccccc23)C2CCCCC2)cc1)NO`, for which the IC50 was determined as 17 nM in experiment [1], 40 nM in experiment [2] and 20 nM in experiment [3].

Take `O=C(/C=C/c1ccc(CNCCCCc2c[nH]c3ccccc23)cc1)NO`: the IC50 was found to be 30 nM in [1], 480 nM in experiment [2] and 37 nM in experiment [3].

Take `O=C(/C=C/c1ccc(CN(CCOC(=O)NCc2ccoc2)CCc2c[nH]c3ccccc23)cc1)NO`: the values for the IC50 in experiment [1], in experiment [2] and in experiment [3] were 15 nM, 180 nM and 370 nM, respectively.

In the case of `O=C(/C=C/c1ccc(CN(CCCc2ccccc2)Cc2ccccn2)cc1)NO`, the IC50 was determined as 740 nM in experiment [1], 2740 nM in experiment [2] and 278 nM in [3].

As to `O=C(/C=C/c1ccc(CNCc2cc3ccccc3[nH]2)cc1)NO`, the IC50 was 50 nM in experiment [1], 940 nM in experiment [2] and 51 nM in experiment [3].

For `O=C(/C=C/c1ccc(CN2CCc3c([nH]c4ccccc34)C2)cc1)NO`, the results for the IC50 in experiment [1], in experiment [2] and in experiment [3] were 430 nM, 2900 nM and 118 nM, respectively.

Turning to `O=C(/C=C/c1ccc(CN(CCCc2ccccc2)Cc2cccnc2)cc1)NO`, the IC50 in [1] stood at 420 nM; in experiment [2], 1700 nM; in experiment [3], 164 nM.

As for `O=C(/C=C/c1ccc(CNCCc2ccc3c(c2)OCO3)cc1)NO`, the IC50 in [1] amounted to 50 nM; in [2], 500 nM; in experiment [3], 30 nM.

Turning to `O=C(/C=C/c1ccc(CN(CCc2c[nH]c3ccccc23)C(CO)CO)cc1)NO`, the IC50 came out at 160 nM in [1], 2500 nM in [2] and 52 nM in experiment [3].

`O=C(/C=C/c1ccc(CN[C@H](CO)Cc2c[nH]c3ccccc23)cc1)NO`: the 50% inhibitory concentration (IC50) in experiment [1] was 50 nM; in [2], 810 nM; in experiment [3], 27 nM.

For `O=C(/C=C/c1ccc(CNCCc2c[nH]c3ccccc23)cc1)NO`, the T/C amounted to 40% in experiment [5], 56% in [7], 17% in experiment [8] and 13% in experiment [15]. For the same compound, in [6], the MTD was 100 mg/kg. Besides, the Body weight change in experiment [9] is -10.2%; in [11], -7.3%; in experiment [12] it was -9.4%; in experiment [13] it was -7%. The compound further yielded an IC50 in experiment [2] of 400 nM.

For the compound `O=C(/C=C/c1ccc(CN(CCO)CCc2cnc3ccccc3c2)cc1)NO`, the figures for the IC50 in experiment [1], in experiment [2] and in experiment [3] were 40 nM, 530 nM and 24 nM, respectively. In experiment [6], the MTD was 50 mg/kg. The Body weight change in experiment [11] is listed as 3.1%. Moreover, in experiment [15], the T/C is recorded as 78%.

On to `Nc1ccccc1NC(=O)c1ccc(CNC(=O)OCc2ccccc2)cc1`, for which the IC50 was 670 nM in experiment [1], 6820 nM in [2] and > 10000 nM in experiment [3].

Regarding `O=C(/C=C/c1ccc(CN[C@@H](CO)Cc2c[nH]c3ccccc23)cc1)NO`, the IC50 in experiment [1] is 40 nM; in experiment [2] it was 750 nM; in experiment [3], 40 nM.

For `O=C(/C=C/c1ccc(CN(CCc2c[nH]c3ccccc23)Cc2ccccc2)cc1)NO`, the figures for the IC50 in [1], in experiment [2] and in [3] were 120 nM, 2060 nM and 85 nM, respectively.

By IC50 is commonly meant the concentration needed to halve the response being measured. By T/C is commonly meant the result in the treated group divided by that in the control group, in per cent. As a reminder, the MTD is the highest dose tested that stayed within the study's limit of toxicity.

For the origin of these results see ChEMBL document CHEMBL1145132, “N-hydroxy-3-phenyl-2-propenamides as novel inhibitors of human histone deacetylase with in vivo antitumor activity: discovery of (2E)-N-hydroxy-3-[4-[[(2-hydroxyethyl)[2-(1H-indol-3-yl)ethyl]amino]methyl]phenyl]-2-propenamide (NVP-LAQ824)” (J Med Chem, 2003).
